pIC50: −log10 of the molar value. Where a SMILES comes first, the peptide text is derived from it. Bridges are numbered along the chain shown (N, C = ends).
Legend:
[1] = target: Nicotinic acetylcholine receptor alpha6/alpha3/beta4 (Rattus norvegicus, UniProt P04757+P12392+P43143); type: cell-based, Oocyte
[2] = target: Neuronal acetylcholine receptor; alpha3/beta2 (Rattus norvegicus, UniProt P04757+P12390); type: cell-based, Oocyte
[3] = target: Neuronal acetylcholine receptor; alpha3/beta4 (Rattus norvegicus, UniProt P04757+P12392); type: cell-based, Oocyte
Sequence of Neuronal acetylcholine receptor; alpha3/beta4 (Rattus norvegicus, UniProt P04757+P12392) (P04757 whole entry): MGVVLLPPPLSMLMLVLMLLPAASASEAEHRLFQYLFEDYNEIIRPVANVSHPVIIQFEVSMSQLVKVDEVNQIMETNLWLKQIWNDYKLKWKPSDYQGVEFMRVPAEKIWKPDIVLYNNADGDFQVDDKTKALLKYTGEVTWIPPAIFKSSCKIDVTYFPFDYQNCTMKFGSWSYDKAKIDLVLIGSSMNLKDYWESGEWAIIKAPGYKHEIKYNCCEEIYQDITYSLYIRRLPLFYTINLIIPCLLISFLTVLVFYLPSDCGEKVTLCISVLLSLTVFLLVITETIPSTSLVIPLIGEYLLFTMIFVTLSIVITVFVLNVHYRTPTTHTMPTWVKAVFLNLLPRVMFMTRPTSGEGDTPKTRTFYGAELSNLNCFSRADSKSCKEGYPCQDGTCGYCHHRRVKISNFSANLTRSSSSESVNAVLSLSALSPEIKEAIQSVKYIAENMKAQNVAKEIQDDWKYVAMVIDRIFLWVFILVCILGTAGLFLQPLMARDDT
Sequence of Neuronal acetylcholine receptor; alpha3/beta4 (Rattus norvegicus, UniProt P04757+P12392) (P12392 whole entry): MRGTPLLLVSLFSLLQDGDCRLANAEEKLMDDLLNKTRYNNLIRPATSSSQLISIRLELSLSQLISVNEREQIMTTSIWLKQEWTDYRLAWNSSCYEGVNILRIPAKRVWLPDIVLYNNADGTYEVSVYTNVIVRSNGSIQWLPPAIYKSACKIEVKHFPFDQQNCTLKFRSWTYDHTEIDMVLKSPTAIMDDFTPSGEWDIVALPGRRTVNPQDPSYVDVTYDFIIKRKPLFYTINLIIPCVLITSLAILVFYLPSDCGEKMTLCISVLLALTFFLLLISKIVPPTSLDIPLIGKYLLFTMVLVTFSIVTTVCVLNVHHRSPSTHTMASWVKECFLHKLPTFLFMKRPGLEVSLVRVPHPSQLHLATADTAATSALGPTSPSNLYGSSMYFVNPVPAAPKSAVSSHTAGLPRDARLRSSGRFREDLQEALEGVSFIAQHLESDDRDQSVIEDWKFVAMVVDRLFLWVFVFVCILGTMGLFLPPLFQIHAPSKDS

[4] = target: Neuronal acetylcholine receptor; alpha4/beta2 (Rattus norvegicus, UniProt P09483+P12390); type: cell-based, Oocyte
[5] = target: Neuronal acetylcholine receptor; alpha4/beta4 (Rattus norvegicus, UniProt P09483+P12392); type: cell-based, Oocyte
[6] = target: Nicotinic acetylcholine receptor alpha6/alpha3/beta2/beta3 (Rattus norvegicus, UniProt P04757+P12390+P12391+P43143); type: cell-based, Oocyte
Sequence of Nicotinic acetylcholine receptor alpha6/alpha3/beta2/beta3 (P04757 whole entry): as the sequence (P04757 whole entry) above
Sequence of Nicotinic acetylcholine receptor alpha6/alpha3/beta2/beta3 (P12390 whole entry): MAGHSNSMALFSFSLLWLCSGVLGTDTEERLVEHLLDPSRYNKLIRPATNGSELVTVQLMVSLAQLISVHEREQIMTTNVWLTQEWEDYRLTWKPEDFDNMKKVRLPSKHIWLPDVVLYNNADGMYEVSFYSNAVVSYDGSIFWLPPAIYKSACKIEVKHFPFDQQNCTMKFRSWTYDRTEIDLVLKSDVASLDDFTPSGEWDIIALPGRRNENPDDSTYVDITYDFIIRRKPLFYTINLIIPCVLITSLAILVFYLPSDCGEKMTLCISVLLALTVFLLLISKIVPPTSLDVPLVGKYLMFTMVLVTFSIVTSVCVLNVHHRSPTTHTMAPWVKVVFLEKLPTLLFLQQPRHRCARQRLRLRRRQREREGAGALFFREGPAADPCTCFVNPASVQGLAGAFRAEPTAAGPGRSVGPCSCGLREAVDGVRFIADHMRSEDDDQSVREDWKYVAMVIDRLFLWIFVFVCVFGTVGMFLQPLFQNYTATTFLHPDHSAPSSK
Sequence of Nicotinic acetylcholine receptor alpha6/alpha3/beta2/beta3 (P12391 whole entry): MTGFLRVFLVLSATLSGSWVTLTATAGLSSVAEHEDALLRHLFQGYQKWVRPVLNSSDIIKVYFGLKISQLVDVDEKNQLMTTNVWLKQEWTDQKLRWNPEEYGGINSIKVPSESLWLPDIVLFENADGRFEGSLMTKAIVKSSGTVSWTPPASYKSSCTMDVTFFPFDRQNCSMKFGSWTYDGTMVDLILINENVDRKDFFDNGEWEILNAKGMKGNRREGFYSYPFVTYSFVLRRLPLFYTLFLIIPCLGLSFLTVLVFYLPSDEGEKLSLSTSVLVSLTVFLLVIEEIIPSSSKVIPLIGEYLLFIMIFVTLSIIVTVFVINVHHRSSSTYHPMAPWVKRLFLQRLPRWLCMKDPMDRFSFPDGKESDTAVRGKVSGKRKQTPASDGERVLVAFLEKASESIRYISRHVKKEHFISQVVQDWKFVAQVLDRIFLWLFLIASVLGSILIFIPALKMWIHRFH
Sequence of Nicotinic acetylcholine receptor alpha6/alpha3/beta2/beta3 (P43143 whole entry): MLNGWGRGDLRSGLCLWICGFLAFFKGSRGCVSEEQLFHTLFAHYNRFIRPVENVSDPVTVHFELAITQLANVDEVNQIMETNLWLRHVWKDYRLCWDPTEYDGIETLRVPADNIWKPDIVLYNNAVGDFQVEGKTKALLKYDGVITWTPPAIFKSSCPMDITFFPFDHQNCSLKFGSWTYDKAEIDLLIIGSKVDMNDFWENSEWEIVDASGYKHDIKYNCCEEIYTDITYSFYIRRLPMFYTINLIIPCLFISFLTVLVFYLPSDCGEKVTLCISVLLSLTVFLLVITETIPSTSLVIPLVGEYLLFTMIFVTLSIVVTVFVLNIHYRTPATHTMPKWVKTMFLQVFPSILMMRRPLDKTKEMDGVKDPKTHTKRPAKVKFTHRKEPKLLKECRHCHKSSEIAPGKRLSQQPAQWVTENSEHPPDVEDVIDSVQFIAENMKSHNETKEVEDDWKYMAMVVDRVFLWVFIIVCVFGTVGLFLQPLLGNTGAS

[7] = target: Neuronal acetylcholine receptor subunit alpha-7 (Rattus norvegicus, UniProt Q05941); type: cell-based, Oocyte
Sequence of Neuronal acetylcholine receptor subunit alpha-7 (Rattus norvegicus, UniProt Q05941) (Q05941 whole entry): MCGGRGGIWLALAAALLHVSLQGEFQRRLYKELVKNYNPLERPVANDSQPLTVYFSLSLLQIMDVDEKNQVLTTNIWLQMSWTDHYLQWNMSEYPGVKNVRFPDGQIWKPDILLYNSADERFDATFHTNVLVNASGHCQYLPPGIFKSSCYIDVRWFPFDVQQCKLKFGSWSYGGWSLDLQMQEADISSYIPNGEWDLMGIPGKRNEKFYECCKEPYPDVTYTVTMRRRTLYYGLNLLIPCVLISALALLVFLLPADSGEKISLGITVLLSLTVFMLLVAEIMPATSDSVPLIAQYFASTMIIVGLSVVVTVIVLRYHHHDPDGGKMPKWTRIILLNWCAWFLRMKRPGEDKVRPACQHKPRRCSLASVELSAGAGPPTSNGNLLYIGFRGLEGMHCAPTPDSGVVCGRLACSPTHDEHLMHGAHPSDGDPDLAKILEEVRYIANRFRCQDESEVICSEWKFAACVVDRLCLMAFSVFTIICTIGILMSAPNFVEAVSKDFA

[8] = target: Neuronal acetylcholine receptor; alpha2/beta2 (Homo sapiens, UniProt P17787+Q15822); assay: Inhibition of human alpha2beta2 nAChR expressed in Xenopus laevis oocytes assessed as inhibition of acetylcholine-induced current response by two-electrode voltage-clamp method; type: cell-based, Oocyte
In short: (§1)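 Two-electrode voltage clamp of stage IV–V oocytes 1–5 days after equal-ratio cRNA injection; ACh 100 μM (β2-containing subtypes, α9α10), 1 s every 60 s in frog saline. Peptide perfused up to 1 μM, responses normalized to mean of three control responses; above 1 μM, 5 min static bath. IC50 with 95% CI; n = oocytes.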

[9] = target: Neuronal acetylcholine receptor; alpha2/beta2 (Rattus norvegicus, UniProt P12389+P12390); assay: Inhibition of rat alpha2beta2 nAChR expressed in Xenopus laevis oocytes assessed as inhibition of acetylcholine-induced current response by two-electrode voltage-clamp method; type: cell-based, Oocyte
In short: as §1

[10] = target: Neuronal acetylcholine receptor; alpha2/beta4 (Rattus norvegicus, UniProt P12389+P12392); assay: Inhibition of rat alpha2beta4 nAChR expressed in Xenopus laevis oocytes assessed as inhibition of acetylcholine-induced current response by two-electrode voltage-clamp method; type: cell-based, Oocyte
In short: (§2)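 TEVC on stage IV–V oocytes 1–5 days after equal-ratio cRNA injection (α2β4, α3β4, α4β4, α7). ACh 300 μM, 1 s pulses at 60 s intervals under frog saline perfusion. Peptide perfused to 1 μM, normalized to average of three control responses; higher concentrations by 5 min static bath. IC50 with 95% CI, n oocytes.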

[11] = target: Neuronal acetylcholine receptor; alpha3/beta2 (Homo sapiens, UniProt P17787+P32297); assay: Inhibition of human alpha3beta2 nAChR expressed in Xenopus laevis oocytes assessed as inhibition of acetylcholine-induced current response by two-electrode voltage-clamp method; type: cell-based, Oocyte
In short: as §1

[12] = target: Neuronal acetylcholine receptor; alpha3/beta4 (Homo sapiens, UniProt P30926+P32297); assay: Inhibition of human alpha3beta4 nAChR expressed in Xenopus laevis oocytes assessed as inhibition of acetylcholine-induced current response by two-electrode voltage-clamp method; type: cell-based, Oocyte
In short: as §2

[13] = target: Neuronal acetylcholine receptor; alpha4/beta2 (Homo sapiens, UniProt P17787+P43681); assay: Inhibition of human alpha4beta2 nAChR expressed in Xenopus laevis oocytes assessed as inhibition of acetylcholine-induced current response by two-electrode voltage-clamp method; type: cell-based, Oocyte
In short: as §1

[14] = Inhibition of human alpha4beta4 nAChR expressed in Xenopus laevis oocytes assessed as inhibition of acetylcholine-induced current response by two-electrode voltage-clamp method; type: cell-based; settings: Oocyte
In short: as §2

[15] = target: Neuronal acetylcholine receptor; alpha3/alpha6/beta2/beta3 (Homo sapiens, UniProt P17787+P32297+Q05901+Q15825); assay: Inhibition of human alpha6/alpha3beta2beta3 nAChR expressed in Xenopus laevis oocytes assessed as inhibition of acetylcholine-induced current response by two-electrode voltage-clamp method; type: cell-based, Oocyte
In short: as §1

[16] = target: Neuronal acetylcholine receptor subunit alpha-7 (Homo sapiens, UniProt P36544); assay: Inhibition of human alpha7 nAChR expressed in Xenopus laevis oocytes assessed as inhibition of acetylcholine-induced current response by two-electrode voltage-clamp method; type: cell-based, Oocyte
In short: as §2

[17] = target: Neuronal acetylcholine receptor; alpha9/alpha10 (Homo sapiens, UniProt Q9GZZ6+Q9UGM1); assay: Inhibition of human alpha9alpha10 nAChR expressed in Xenopus laevis oocytes assessed as inhibition of acetylcholine-induced current response by two-electrode voltage-clamp method; type: cell-based, Oocyte
In short: as §1

[18] = target: Nicotinic acetylcholine receptor alpha9/alpha10 (Rattus norvegicus, UniProt P43144+Q9JLB5); assay: Inhibition of rat alpha9alpha10 nAChR expressed in Xenopus laevis oocytes assessed as inhibition of acetylcholine-induced current response by two-electrode voltage-clamp method; type: cell-based, Oocyte
In short: as §1

[19] = species: Homo sapiens; assay: Selectivity ratio of IC50 for human alpha2beta2 nAChR to IC50 for human alpha6/alpha3beta4 nAChR
In short: (§3)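 Ratio of each subtype's IC50, from TEVC inhibition of ACh-evoked currents in X. laevis oocytes, to the IC50 at the same species' α6/α3β4 nAChR; IC50 values with 95% CI, n = number of oocytes.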

[20] = species: Rattus norvegicus; assay: Selectivity ratio of IC50 for rat alpha2beta2 nAChR to IC50 for rat alpha6/alpha3beta4 nAChR
In short: as §3

[21] = species: Homo sapiens; assay: Selectivity ratio of IC50 for human alpha2beta4 nAChR to IC50 for human alpha6/alpha3beta4 nAChR
In short: as §3

[22] = species: Rattus norvegicus; assay: Selectivity ratio of IC50 for rat alpha2beta4 nAChR to IC50 for rat alpha6/alpha3beta4 nAChR
In short: as §3

[23] = species: Rattus norvegicus; assay: Selectivity ratio of IC50 for rat alpha3beta4 nAChR to IC50 for rat alpha6/alpha3beta4 nAChR
In short: as §3

[24] = species: Homo sapiens; assay: Selectivity ratio of IC50 for human alpha4beta2 nAChR to IC50 for human alpha6/alpha3beta4 nAChR
In short: as §3

[25] = species: Rattus norvegicus; assay: Selectivity ratio of IC50 for rat alpha4beta2 nAChR to IC50 for rat alpha6/alpha3beta4 nAChR
In short: as §3

[26] = species: Homo sapiens; assay: Selectivity ratio of IC50 for human alpha4beta4 nAChR to IC50 for human alpha6/alpha3beta4 nAChR
In short: as §3

[27] = species: Rattus norvegicus; assay: Selectivity ratio of IC50 for rat alpha4beta4 nAChR to IC50 for rat alpha6/alpha3beta4 nAChR
In short: as §3

[28] = species: Homo sapiens; assay: Selectivity ratio of IC50 for human alpha6/alpha3beta2beta3 nAChR to IC50 for human alpha6/alpha3beta4 nAChR
In short: as §3

[29] = species: Homo sapiens; assay: Selectivity ratio of IC50 for human alpha9alpha10 nAChR to IC50 for human alpha6/alpha3beta4 nAChR
In short: as §3

[30] = target: Neuronal acetylcholine receptor; alpha2/beta4 (Rattus norvegicus) (UniProt P12389+P12392); assay: Inhibition of rat alpha2beta4 nAChR expressed in Xenopus laevis oocytes assessed as inhibition of acetylcholine-induced current response at 10 uM by two-electrode voltage-clamp method relative to control; type: cell-based; settings: Oocyte
In short: (§4)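 Stage IV–V X. laevis oocytes expressing equal-ratio cRNAs of α2β4, α3β4, α4β4 or α7 subunits; TEVC 1–5 days after injection. ACh 300 μM, 1 s at 60 s intervals. 10 μM peptide as 5 min static bath, normalized to ACh response after 5 min bath of control saline; mean ± SD, n = 4.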

[31] = target: Neuronal acetylcholine receptor; alpha4/beta4 (Rattus norvegicus) (UniProt P09483+P12392); assay: Inhibition of rat alpha4beta4 nAChR expressed in Xenopus laevis oocytes assessed as inhibition of acetylcholine-induced current response at 10 uM by two-electrode voltage-clamp method relative to control; type: cell-based; settings: Oocyte
In short: as §4

[32] = system: Oocyte; assay: Inhibition of human alpha4beta4 nAChR expressed in Xenopus laevis oocytes assessed as inhibition of acetylcholine-induced current response at 10 uM by two-electrode voltage-clamp method relative to control; type: cell-based
In short: as §4

Sequence of Nicotinic acetylcholine receptor alpha6/alpha3/beta4 (P04757 whole entry): as the sequence (P04757 whole entry) above
Sequence of Nicotinic acetylcholine receptor alpha6/alpha3/beta4 (P12392 whole entry): as the sequence (P12392 whole entry) above
Sequence of Nicotinic acetylcholine receptor alpha6/alpha3/beta4 (P43143 whole entry): as the sequence (P43143 whole entry) above

In the case of `CC(C)C[C@@H]1NC(=O)[C@H](C)NC(=O)[C@@H]2CCCN2C(=O)[C@H](CCC(=O)O)NC(=O)[C@H](CCCNC(=N)N)NC(=O)[C@H](C)NC(=O)[C@H](Cc2cnc[nH]2)NC(=O)[C@@H]2CSSC[C@H](NC(=O)CN)C(=O)N[C@@H](CSSC[C@@H](C(N)=O)NC1=O)C(=O)N[C@@H](CO)C(=O)N[C@@H](Cc1cnc[nH]1)C(=O)N1CCC[C@H]1C(=O)N[C@@H](Cc1cnc[nH]1)C(=O)N2` (H-GCCSHPHCHAREPALC-NH2; disulfide 2-8, 3-16), the pIC50 [1] was 7.36, the pIC50 [2] was under 5.00 and the pIC50 [3] was under 5.00. The pIC50 [4] was under 5.00, the pIC50 [5] was under 5.00 and the pIC50 [6] was 7.36. It also gave a pIC50 [7] of under 5.00.

`CC(C)C[C@@H]1NC(=O)[C@H](C)NC(=O)[C@H](CCCNC(=N)N)NC(=O)[C@H](Cc2cnc[nH]2)NC(=O)[C@H](CCCNC(=N)N)NC(=O)[C@H](C)NC(=O)[C@H](CCCNC(=N)N)NC(=O)[C@@H]2CSSC[C@H](NC(=O)CN)C(=O)N[C@@H](CSSC[C@@H](C(N)=O)NC1=O)C(=O)N[C@@H](CO)C(=O)N[C@@H](Cc1cnc[nH]1)C(=O)N1CCC[C@H]1C(=O)N[C@@H](C(C)C)C(=O)N2` (H-GCCSHPVCRARHRALC-NH2; disulfide 2-8, 3-16) gave a pIC50 [1] of under 5.00, a pIC50 [8] of under 5.00 and a pIC50 [9] of under 5.00. The pIC50 [10] was under 5.00, the pIC50 [11] was 4.91 and the pIC50 [2] was 5.02. It also gave a pIC50 [12] of 5.04, a pIC50 [3] of under 5.00 and a pIC50 [13] of under 5.00. For the same compound, the pIC50 [4] was under 5.00, the pIC50 [14] was under 5.00 and the pIC50 [15] was 8.26. For the same compound, the pIC50 [6] was 8.50, the pIC50 [16] was 5.26 and the pIC50 [7] was 5.40. The pIC50 [17] was 6.24, the pIC50 [18] was 6.18 and the Ratio IC50 [19] was over 1800. It also gave a Ratio IC50 [20] of over 3180, a Ratio IC50 [21] of over 1800 and a Ratio IC50 [22] of over 3180. It also gave a Ratio IC50 [23] of over 3180, a Ratio IC50 [24] of over 1800 and a Ratio IC50 [25] of over 3180. The Ratio IC50 [26] was over 1800, the Ratio IC50 [27] was over 3180 and the Ratio IC50 [28] was 1. For the same compound, the Ratio IC50 [29] was 104, the inhibition [30] was 85% and the inhibition [31] was 82%. It also gave an inhibition [32] of 92%.
